The text below walks through data of paper PMC3815528 (Molecular nutrition & food research, 2013).

What is called IC50 is the concentration needed to halve the response being measured. One may read the Km as the substrate concentration at which the rate is half of its maximum.

Series [1] in a line: Metabolic profile of [6]-shogaol in dog liver microsomes. In kind it is in vitro ADME, beagle dog. As to conditions: dog liver microsomes 0.5 mg/mL, [6]-shogaol 50 µM, 30 min. In outline: (§1)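 Microsomes in 100 mM potassium phosphate buffer with an NADPH-regenerating system were preincubated 5 min at 37°C. Reaction was started with test compound (DMSO, final ≤1% v/v) and run 30 min at 37°C, then stopped with an equal volume of ice-cold acetonitrile containing 2% acetic acid. After centrifugation at 13,000g for 10 min, supernatant went to C18 HPLC with electrochemical array detection, read at the 300 mV channel.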
(In general: Liver microsomes are vesicles of endoplasmic reticulum, rich in cytochrome P450 enzymes.)

Series [2] can be described thus: Metabolic profile of [6]-shogaol in human liver microsomes. The settings on record: human liver microsomes 0.5 mg/mL, [6]-shogaol 50 µM, 30 min. In kind it is in vitro ADME.
Series [3] can be described thus: Metabolic profile of [6]-shogaol in monkey liver microsomes. As to conditions: monkey liver microsomes 0.5 mg/mL, [6]-shogaol 50 µM, 30 min. In kind it is in vitro ADME, cynomolgus monkey. In outline:
as §1

A short description of series [4]: Metabolic profile of [6]-shogaol in rat liver microsomes. Type of series: in vitro ADME, Sprague-Dawley rat. The settings on record: rat liver microsomes 0.5 mg/mL, [6]-shogaol 50 µM, 30 min. In outline:
as §1

Series [5] is described as follows: Metabolic profile of [6]-shogaol in mouse liver microsomes. Type of series: in vitro ADME, CD-1 mouse. The settings on record: mouse liver microsomes 0.5 mg/mL, [6]-shogaol 50 µM, 30 min. In outline:
as §1

The test system of series [6] is H-1299 human lung cancer cells. The series is described as follows: MTT growth inhibition, human lung cancer cells. In kind it is cell-based. The settings on record: read-out: IC50, cell viability (MTT); H-1299, 24 hours, 0 to 80 µM.
Series [7] has as its system HCT-116 human colon cancer cells. As to the kind of experiment: MTT growth inhibition, human colon cancer cells. In kind it is cell-based. The settings on record: read-out: IC50, cell viability (MTT); HCT-116, 24 hours, 0 to 80 µM.
Series [8] has as its system H-1299 human lung cancer cells. The series is described as follows: Induction of apoptosis. In kind it is cell-based. The settings on record: H-1299, 10 µM compound, 24 hours. In outline:
(§2)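 Cells in McCoy's 5A with 10% FBS, 1% penicillin/streptomycin and 1% glutamine were seeded at 5000 cells/well and allowed to attach overnight at 37°C. They were then exposed to test compound in DMSO, diluted in medium, for 24 h. Lysates were spun at 300 g for 10 min and run in a histone–DNA sandwich ELISA (anti-histone-biotin/anti-DNA-POD, 2 h RT; ABTS 15 min; A430). Triplicate; fold over DMSO control, mean ± SD.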

For series [9], the system named is HCT-116 human colon cancer cells. The series is described as follows: Induction of apoptosis. As to conditions: HCT-116, 10 µM compound, 24 hours. In kind it is cell-based. Summed up:
as §2

Series [10] can be described thus: Kinetic study of [6]-shogaol metabolism to M6 in human liver microsomes. Type of series: in vitro ADME. The settings on record: probe [6]-shogaol (substrate).
Series [11] can be described thus: Kinetic study of [6]-shogaol metabolism to M6 in mouse liver microsomes. In kind it is in vitro ADME, CD-1 mouse. As to conditions: mouse liver microsomes 0.1 mg/mL, [6]-shogaol 7.8 to 2000 µM, 30 min.
Series [12] is described as follows: Kinetic study of [6]-shogaol metabolism to M6 in dog liver microsomes. Type of series: in vitro ADME, beagle dog. As to conditions: dog liver microsomes 0.1 mg/mL, [6]-shogaol 7.8 to 2000 µM, 30 min.

For `CCCCCCCC(=O)/C=C/c1ccc(O)c(OC)c1` [M15, (E)-1-(4'-hydroxy-3'-methoxyphenyl)-dec-1-en-3-one], the “Relative abundance of metabolite formed from [6]-shogaol” value (from here on “Relative abundance of metabolite formed”) in [1] was “abundant”; in series [2], “very minor”; in series [3], “abundant”; in [4], “very minor”; in [5] it was “very minor”.
Consider `CCCCCCCC(=O)CCc1ccc(O)c(OC)c1` [M11, 1-(4'-hydroxy-3'-methoxyphenyl)-decan-3-one], for which the “Relative abundance of metabolite formed” value in series [1] is reported as “very minor product”; in series [2] it was “major product”; in [3], “minute amounts”; in series [4], “very minor product”; in series [5], “minute amounts”.
As for `CCCCC/C=C/C(=O)CCc1ccc(O)c(OC)c1` [[6]-shogaol], the IC50 in series [6] was 17.3 µM; in series [7] it was 19.9 µM. Besides, the “Induction of apoptosis compared to DMSO control” value is reported as approximately 2 fold in series [8] and 1 fold in [9].
Take `CCCCC/C=C/C(=O)/C=C/c1ccc(O)c(OC)c1` [M14, (1E, 4E)-1-(4'-hydroxy-3'-methoxyphenyl)-deca-1,4-dien-3-one]: the “Relative abundance of metabolite formed” value was “minor” in series [1]; “smallest amount” in series [2]; “major metabolite” in series [3]; “minor” in series [4]; “minor” in series [5].
For the molecule `CCCCCC=CC(O)CCc1ccc(O)c(OC)c1` (stereo not drawn) [M6, 1-(4'-hydroxy-3'-methoxyphenyl)-4-decen-3-ol], in series [10], the Km at 30 min was determined as 45.6 µM. Besides, the “Vmax of M6 formation” value is reported as 4.10 +/− 0.19 nanomoles per minute per milligram liver microsomes in series [11] and 7.33 +/− 0.43 nanomoles per minute per milligram liver microsomes in [12]. Moreover, the “Relative abundance of metabolite formed” value in series [1] is recorded as “intermediate relative amount”; in series [2], “intermediate relative amount”; in series [3], “minor metabolite”; in series [4], “dominant peak”; in series [5] it was “dominant peak”.
